Results published in ChEMBL document CHEMBL3045797, “Isolation and identification of novel macrocyclic lactones from Streptomyces avermitilis NEAU1069 with acaricidal and nematocidal activity” (2010).

Tests used:
Format in all cases: functional
Tetranychus urticae [1] = assay: Acaricidal activity against adult Tetranychus urticae (two-spotted spider mite) in leaves of cowpea plant assessed as number of unhatched eggs at 50 ug/mL at 25 degC measured after 10 days (reference value: 0%)
Tetranychus urticae [2] = assay: Acaricidal activity against adult Tetranychus urticae (two-spotted spider mite) in leaves of cowpea plant assessed as number of unhatched eggs at 100 ug/mL at 25 degC measured after 10 days (reference value: 0%)
Tetranychus urticae [3] = assay: Acaricidal activity against adult Tetranychus urticae (two-spotted spider mite) in leaves of cowpea plant assessed as mortality at 10 ug/mL at 25 degC measured after 3 days (reference value: 0%); settings: 72 h
Tetranychus urticae [4] = assay: Acaricidal activity against adult Tetranychus urticae (two-spotted spider mite) in leaves of cowpea plant assessed as mortality at 2 ug/mL at 25 degC measured after 3 days (reference value: 0%); settings: 72 h
Tetranychus urticae [5] = assay: Acaricidal activity against adult Tetranychus urticae (two-spotted spider mite) in leaves of cowpea plant assessed as mortality at 30 ug/mL at 25 degC measured after 3 days (reference value: 0%); settings: 72 h
Tetranychus urticae [6] = assay: Acaricidal activity against adult Tetranychus urticae (two-spotted spider mite) in leaves of cowpea plant assessed as mortality at 50 ug/mL at 25 degC measured after 3 days (reference value: 0%); settings: 72 h
Tetranychus urticae [7] = assay: Acaricidal activity against adult Tetranychus urticae (two-spotted spider mite) in leaves of cowpea plant assessed as mortality at 100 ug/mL at 25 degC measured after 3 days (reference value: 0%); settings: 72 h
Caenorhabditis elegans [8] = assay: Nematocidal activity against Caenorhabditis elegans assessed as immobilized rate at 2 ug/mL at 25 degC for 15 hr (reference value: 5.3 to 6.8%)
Caenorhabditis elegans [9] = assay: Nematocidal activity against Caenorhabditis elegans assessed as immobilized rate at 10 ug/mL at 25 degC for 15 hr (reference value: 5.3 to 6.8%)
Procedure, shortened: (§1)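 Compounds were prepared as 0.1% MeOH solutions and diluted 10-fold in water to give 100 μg/mL test solutions. Immobilized and total C. elegans were counted under a stereomicroscope. Result is % immobilized of all nematodes tested.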

Caenorhabditis elegans [10] = assay: Nematocidal activity against Caenorhabditis elegans assessed as immobilized rate at 30 ug/mL at 25 degC for 15 hr (reference value: 5.3 to 6.8%)
Caenorhabditis elegans [11] = assay: Nematocidal activity against Caenorhabditis elegans assessed as immobilized rate at 50 ug/mL at 25 degC for 15 hr (reference value: 5.3 to 6.8%); procedure, shortened: as §1
Caenorhabditis elegans [12] = assay: Nematocidal activity against Caenorhabditis elegans assessed as immobilized rate at 100 ug/mL at 25 degC for 15 hr (reference value: 5.3 to 6.8%); procedure, shortened: as §1
Tetranychus urticae [13] = assay: Acaricidal activity against adult Tetranychus urticae (two-spotted spider mite) in leaves of cowpea plant assessed as number of unhatched eggs at 2 ug/mL at 25 degC measured after 10 days (reference value: 0%)
Tetranychus urticae [14] = assay: Acaricidal activity against adult Tetranychus urticae (two-spotted spider mite) in leaves of cowpea plant assessed as number of unhatched eggs at 10 ug/mL at 25 degC measured after 10 days (reference value: 0%)
Tetranychus urticae [15] = assay: Acaricidal activity against adult Tetranychus urticae (two-spotted spider mite) in leaves of cowpea plant assessed as number of unhatched eggs at 30 ug/mL at 25 degC measured after 10 days (reference value: 0%)

| Structure (SMILES) | Activity (Tetranychus urticae [1]) | Activity (Tetranychus urticae [2]) | mortality at 10 µg/mL (Tetranychus urticae [3]) | mortality at 2 µg/mL (Tetranychus urticae [4]) | mortality at 30 µg/mL (Tetranychus urticae [5]) | mortality at 50 µg/mL (Tetranychus urticae [6]) | mortality at 100 µg/mL (Tetranychus urticae [7]) | Activity (Caenorhabditis elegans [8]) | Activity (Caenorhabditis elegans [9]) | Activity (Caenorhabditis elegans [10]) | Activity (Caenorhabditis elegans [11]) | Activity (Caenorhabditis elegans [12]) | Activity (Tetranychus urticae [13]) | Activity (Tetranychus urticae [14]) | Activity (Tetranychus urticae [15]) |
| --- | --- | --- | --- | --- | --- | --- | --- | --- | --- | --- | --- | --- | --- | --- | --- |
| CO[C@H]1C[C@H](O[C@H]2[C@H](C)O[C@@H](O[C@@H]3/C(C)=C/C[C@@H]4C[C@@H](C[C@]5(C=C[C@H](C)[C@@H](C6CCCCC6)O5)O4)OC(=O)[C@@H]4C=C(C)[C@@H](O)[C@H]5OC/C(=C\C=C\[C@@H]3C)[C@]54O)C[C@@H]2OC)O[C@@H](C)[C@@H]1O [DORAMECTIN] | 21.5% | 47.4% | 62.9% | 26.8% | 86.5% | 100% | 100% | 45.3% | 86.5% | 100% | 100% | 100% | 0% | 0% | 8.9% |
| C/C1=C\C[C@@H]2C[C@@H](C[C@]3(C=C[C@H](C)[C@@H](C4CCCCC4)O3)O2)OC(=O)c2cc(C)c(O)cc2/C=C/C=C/[C@H](C)[C@@H]1O | 37.6% | 56.7% | 77.1% | 45.2% | 92.5% | 100% | 100% | 13.5% | 49.2% | 81.4% | 100% | 100% | 0% | 12.1% | 19.8% |
| C/C1=C\C[C@@H]2C[C@@H](C[C@]3(C[C@@H](O)[C@H](C)[C@@H](C4CCCCC4)O3)O2)OC(=O)c2cc(C)c(O)cc2/C=C/C=C/[C@H](C)[C@@H]1O | 43.7% | 59.8% | 75.6% | 43.9% | 96.4% | 100% | 100% | 43.7% | 92.7% | 100% | 100% | 100% | 0% | 13.9% | 23.5% |
